Rin1 Abl inh: human Rin1-Abl interaction inhibition; inhibition, % at 7.35 µM; TR-FRET Rin1/Abl binding, biochemical; AID 588664; 360,000 tested, 0.4% active; in the data active = inhibition above about 5%, passing the limit was not always enough
PKA-R2B activ: activators of human PKA-R2B complex; 340,000 tested, 0.079% active; activation, % at 11.4 µM; PKA-R2B holoenzyme dissociation, Cy5-IP20 fluorescence polarization; R2B truncated from residue 108, S112A mutant; 0% DMSO only, 100% 113 µM cGMP;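 active = activation above a cutoff set at the mean over all compounds plus 3 SD, cut at about 18% in these data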;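 also: higher means more holoenzyme dissociation and a rise in polarization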
Target sequence (P31323 whole entry, looked up, other chains not shown, the tested form may be a part): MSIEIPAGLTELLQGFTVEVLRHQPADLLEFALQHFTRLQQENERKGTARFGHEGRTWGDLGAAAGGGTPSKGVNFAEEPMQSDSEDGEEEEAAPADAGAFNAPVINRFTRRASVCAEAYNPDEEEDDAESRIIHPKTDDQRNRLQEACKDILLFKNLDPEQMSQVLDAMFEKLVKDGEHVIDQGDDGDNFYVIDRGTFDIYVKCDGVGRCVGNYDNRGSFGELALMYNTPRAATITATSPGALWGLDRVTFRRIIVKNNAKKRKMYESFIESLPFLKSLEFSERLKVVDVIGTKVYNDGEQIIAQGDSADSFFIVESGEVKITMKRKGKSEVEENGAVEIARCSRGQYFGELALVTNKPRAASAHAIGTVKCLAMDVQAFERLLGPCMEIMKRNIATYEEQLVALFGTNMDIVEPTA
H9c2 protect: modulators protecting cardiomyocytes from myocardial damage; H9c2 cardiomyocytes, H2O2 injury protection, ATPLite, 2 h; protection from H2O2 cell death, % at 20 µM; 360,000 tested, 0.63% active;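 active = compounds giving at least 50% protection of heart cells from peroxide-induced death in the single-dose screen, raw or plate-pattern-corrected value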
TbMetRS inhib: blocks T. brucei methionyl-tRNA synthetase activity. AID 624268. inhibition, % at 11.9 µM. 360,000 tested, 0.4% active. purified T. brucei MetRS, ATP depletion, Kinase-Glo luminescence;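 active = inhibition above a per-plate cutoff of the control wells' mean inhibition plus 3 SD, cut at about 5.5% in these data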
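Dosing: 11.9 µM compound single dose, 0.9% DMSO; Assay system: purified T. brucei MetRS enzyme; Measured by: Kinase-Glo luciferase luminescence reporting remaining unconsumed ATP; Schedule: 15 min plus 2 h at 25 °C.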
PKA-R1A activ: activators of PKA-R1A complex; P00514+P68181; PKA-R1A dissociation, Cy5-IP20 fluorescence polarization; scaled: DMSO 0%, 113 µM cGMP 100%; activation, % at 11.4 µM; 340,000 tested, 0.083% active; AID 504707;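 active = percent activation above the mean of all tested compounds plus 3 SD, cut at about 19% in these data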;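 also: higher means more PKAc released from R1A so a rise in polarization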
Numbers stand for hits; – = inactive; · = not tested or not shown. Most compounds without a hit are left out; they make up all but 1.5% or so of the library.

SMILES | Rin1 Abl inh | PKA-R2B activ | H9c2 protect | TbMetRS inhib | PKA-R1A activ
Cc1ccc(NC(=O)Cc2nnc(SCC(=O)NC3CCCC3)n2C)cc1C | – | – | – | – | –
COc1ccc(O)c(/C=N/NC(=O)c2c(C)nnn2-c2nonc2N)c1 | – | – | 55.1 | – | –
CC(NC(=O)C12CC3CC(CC(C3)C1)C2)c1ccc2c(c1)OCCO2 (stereo unspecified) | – | – | – | – | –
C[C@H](CO)N1C[C@H](C)[C@@H](CN(C)C(=O)NC2CCCCC2)Oc2c(NS(=O)(=O)c3cn(C)cn3)cccc2C1=O | – | – | – | – | –
COc1cc2cc(-c3ccc(O)cc3O)nc(C)c2cc1OC | – | – | 70.6 | – | –
COc1ccc2cc3cc(C(=O)NCCc4ccc(OC)c(OC)c4)oc3nc2c1 | – | – | 87 | – | –
O=C1CC(SCCc2nc3ccccc3[nH]2)C(=O)N1c1ccc(Cl)cc1 (stereo unspecified) | – | – | – | 21.2 | –
Cc1ccc(N2CC(C(=O)NCc3n[nH]c(=O)c4ccccc34)CC2=O)cc1 (stereo unspecified) | – | – | – | – | –
COc1cc2c(cc1OC)C(Cc1ccc(O)cc1)NCC2 (stereo unspecified) | – | – | – | – | –
COc1cc(-c2cc3nc(NCCOc4ccccc4)ccn3n2)cc(OC)c1OC | – | · | 92.2 | – | ·
CC(=O)NC(c1cccc(F)c1)c1nc(-c2cc(F)cc(Cl)c2)cs1 (stereo unspecified) | – | · | – | – | ·
C=CCn1c(CNc2ccccc2)nnc1SCC(=O)N/N=C/c1ccccc1O | – | – | 63 | – | –
CC(=O)c1c[nH]c(C(=O)NC2CCCCCC2)c1 | – | – | – | – | –
O=C1c2cccnc2Oc2ccc(Cl)cc2N1Cc1ccc(F)cc1 | – | – | 63.4 | – | –
O=C(N/N=C/c1ccccn1)c1ccc(NC(=O)c2cccc([N+](=O)[O-])c2)cc1 | – | · | 69.3 | – | ·
Cc1ccc(OCC(=O)NCc2n[nH]c(=O)c3ccccc23)cc1 | – | – | 70.6 | – | –
Cc1ccc(CNC(=O)CCn2nc(-c3ccc(Cl)cc3)ccc2=O)cc1 | – | – | – | – | –
CC(=O)N/N=C(\C)c1cccc(NC(=O)c2cccs2)c1 | – | – | – | – | –
CCOC(=O)c1c2c3c(c(Cl)ccc3[nH]c1=O)C(=O)c1ccccc1-2 | – | · | 60.2 | – | ·
COc1ccc(-c2cc(C(=O)N(C)Cc3ccccc3F)c3ccccc3n2)cc1OC | – | – | 66 | – | –
O=C(OCC(=O)N1CCN(C(=O)c2ccco2)CC1)c1cc(-c2ccco2)nc2ccccc12 | – | – | 49.0 | – | –
CCOC(=O)c1ccc(S(=O)(=O)N2CCN(CCc3ccncc3)CC2)cc1 | – | – | – | – | –
O=C(Nc1cccc(N=Cc2cc(Br)cc(Br)c2O)c1)c1ccco1 | – | – | 51 | – | –
Cc1cc2[nH]c(=O)c(=O)[nH]c2cc1S(=O)(=O)Nc1cccc(Cl)c1 | – | – | – | – | –
COc1ccc(C(=O)N/C(=C\c2cn(S(=O)(=O)N(C)C)c3ccccc23)C(=O)N2CCOCC2)cc1 | – | – | – | – | –
SMILES | Rin1 Abl inh | PKA-R2B activ | H9c2 protect | TbMetRS inhib | PKA-R1A activ
CCOc1cc(N2CCOCC2)c(OCC)cc1NC(=O)c1ccc(OCc2c(C)noc2C)c(OC)c1 | – | – | 63.3 | – | –
Cc1ccc(C(=O)CC(=O)COc2ccc(Cl)cc2C)cc1 | – | – | 64.1 | – | –
Cc1cccc(N(O)C(=O)Nc2cccc(Cl)c2)c1 | – | – | – | – | –
O=C(Nc1cccc(/C=C/c2ccccn2)c1)c1ccc(-n2cncn2)cc1 | – | – | 68.8 | – | –
CCOC(=O)c1[nH]c(C=O)c(C(=O)OCC)c1C | – | – | – | – | –
C=CCOc1ccc(CNc2ccc3[nH]c(=O)[nH]c3c2)cc1OCC | – | – | – | – | –
C=CCn1c(Cc2c[nH]c3ccccc23)nnc1SCC(=O)NCc1ccccc1 | – | – | – | – | –
COc1ccc(/C=N/NC(=O)c2cc(OC)c(OC)c(OC)c2)cc1CN1CCc2cc(OC)c(OC)cc2C1C (stereo unspecified) | – | – | 66 | – | –
O=C(N/N=C/c1cccc(O)c1)c1cc(-c2ccc3c(c2)OCO3)n[nH]1 | – | – | 76.5 | – | –
